A selection: hits, their analogues and other compounds. The true share with any hit is near 2%.
STEP block: STEP phosphatase inhibitors, primary screen, biochemical, fluorescence intensity, uHTS; Tyrosine-protein phosphatase non-receptor type 5 (Homo sapiens), P54829; recombinant STEP, OMFP fluorogenic substrate; inhibition, % at 20 µM; 0.25% of 360,000 active; AID 588621, 2011;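 active = inhibition at 20 µM, scaled per plate between control wells, above about 37%, limit read from the data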
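System: STEP (striatal-enriched tyrosine phosphatase) enzyme, cell-free; medium: Bis-Tris pH 6.0 buffer with DTT, detergent; dosing: 20 µM, 1% DMSO; times: reaction 20 min, ambient temperature; detection: fluorescence, 480/540 nm; read-out basis: normalized % inhibition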
Scp1 inh: Scp-1 phosphatase inhibitors, primary screen, biochemical, colorimetric, uHTS | Recombinant Scp1, phosphopeptide, malachite green phosphate absorbance | 0.88% of 340,000 active | inhibition, % at 20 µM;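 active = inhibition above about 50% at 20 µM, limit read from the data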
Target sequence (Q9GZU7 76-261 limits assumed): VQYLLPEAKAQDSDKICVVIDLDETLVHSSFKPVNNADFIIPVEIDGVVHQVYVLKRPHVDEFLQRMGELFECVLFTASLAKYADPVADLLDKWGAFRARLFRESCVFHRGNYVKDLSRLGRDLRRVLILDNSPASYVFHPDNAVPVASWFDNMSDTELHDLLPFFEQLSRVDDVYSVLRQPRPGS
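Incubation: 45 min enzyme reaction at room temperature / System: truncated SCP-1 phosphatase (76-261aa) / Reagent: Phospho 17-mer peptide substrate / Buffer or medium: Acidic Tris acetate buffer with magnesium and detergent / Signal: absorbance at 630 nm / Doses: one concentration, 20 µM, with 1.0% DMSO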
Rpn11 inh: Rpn11 (PSMD14) deubiquitinase inhibitors, primary screen, biochemical, fluorescence polarization, uHTS | 26S proteasome non-ATPase regulatory subunit 14 (Homo sapiens), O00487 | human 26S proteasome, Ub4-pepOG fluorescence polarization; 20S core pre-blocked with epoxomicin | inhibition, % at 20 µM | 0.59% of 360,000 active;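 active = inhibition at 20 µM, scaled to each plate's controls, above about 33%, limit read from the data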
Target sequence (O00487 whole entry, looked up): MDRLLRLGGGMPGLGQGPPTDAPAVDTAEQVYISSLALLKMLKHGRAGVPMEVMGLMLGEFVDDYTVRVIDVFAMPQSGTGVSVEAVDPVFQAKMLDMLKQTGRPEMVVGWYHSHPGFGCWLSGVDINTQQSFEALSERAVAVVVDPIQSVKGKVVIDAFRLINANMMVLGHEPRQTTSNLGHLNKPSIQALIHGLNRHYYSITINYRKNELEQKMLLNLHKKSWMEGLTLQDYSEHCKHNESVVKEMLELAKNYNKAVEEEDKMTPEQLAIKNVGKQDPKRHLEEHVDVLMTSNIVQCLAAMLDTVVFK
DNMT1 block: human DNMT1 methyltransferase inhibitors, primary screen, biochemical, molecular beacon, fluorescence, HinP1I cleavage, uHTS. DNA (cytosine-5)-methyltransferase 1 (Homo sapiens), P26358. inhibition (reported as % activation of signal), % at 10 µM. 0.83% of 360,000 active. AID 588458, 2011; in the data active = inhibition above about 50%
LMPTP inh: LMPTP phosphatase inhibitors, primary screen, biochemical, fluorescence intensity, uHTS. Low molecular weight phosphotyrosine protein phosphatase (Homo sapiens), P24666. recombinant LMPTP-A, OMFP fluorogenic substrate. inhibition, % at 20 µM. 0.22% of 360,000 active. AID 651560, 2012;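 active = compounds that cut the enzyme signal by at least half of the control window in the single-dose screen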
Target sequence (P24666 whole entry, looked up): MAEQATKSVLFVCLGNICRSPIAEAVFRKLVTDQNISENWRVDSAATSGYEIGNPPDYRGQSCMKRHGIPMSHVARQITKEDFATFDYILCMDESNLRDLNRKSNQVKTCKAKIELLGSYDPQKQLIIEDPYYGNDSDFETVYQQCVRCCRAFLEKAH
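Test system: LMPTP-A, protein tyrosine phosphatase of low molecular weight; Input: 0.625 nM enzyme; Incubation: 50 min dark incubation at room temperature; Signal: endpoint fluorescence intensity from OMFP dephosphorylation; Read-out basis: % inhibition versus control wells.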
Scp1 confirm: Scp-1 phosphatase inhibitors, retest, confirmation, biochemical, colorimetric, single concentration; shares compounds with Scp1 inh; 61% of 2,500 active; inhibition, % at 20 µM; recombinant SCP-1 catalytic domain, phosphate release, malachite green absorbance
Scp-1 MG ctr: colorimetric readout interference by compounds, confirmation, artefact control for Scp-1 inhibitor project, biochemical, single concentration. shares compounds with Scp1 inh. Colorimetric interference counterscreen, malachite green absorbance 630 nm. apparent inhibition (interference), % at 20 µM. 2,500 tested, under 10 active. AID 540313, 2011;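 also: compounds added after enzyme reaction finished so only phosphate colour detection is probed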
Scp1 DSF: Scp-1 binding by thermal shift, confirmation, orthogonal assay for Scp-1 inhibitor project, biophysical, differential scanning fluorimetry; thermal shift relative to vanadate control, % at 40 µM; 25% of 1,500 active; Recombinant SCP1, Sypro Orange thermal shift Tm; AID 540329, 2011; shares compounds with Scp1 inh;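 active = substances whose mean melting-temperature shift, as a percentage of the reference inhibitor's shift, reaches about 5.3%, limit read from the data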
Hits are given with their value; – = inactive; · = not tested or not shown.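 The calls were made as follows, unless noted: active = inhibition of at least 30% at 20 µM; inactive = the rest.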

SMILES	STEP block	Scp1 inh	Rpn11 inh	DNMT1 block	LMPTP inh	Scp1 confirm	Scp-1 MG ctr	others
Cc1ccc(C)c(OCCn2ccnc2)c1	–	59	–	–	–	39	–	Scp1 DSF=–
CCOc1ccccc1OCCCC(=O)NNC(=O)c1ccc(F)cc1	–	59	–	–	–	–	–
Cc1ccc(C(=O)Nc2ccc(N3CCN(C(=O)c4ccco4)CC3)cc2)c(Cl)c1	–	68	–	–	–	–	–
O=C(N/N=C/c1cccnc1)c1cccc(NC(=O)c2ccc(Cl)cc2)c1	96.8	82.2	52.0	–	–	65.4	–	Scp1 DSF=–
O=C(COc1ncnc2sccc12)N1CCN(C(=O)c2ccco2)CC1	–	92	–	–	–	64	–	Scp1 DSF=–
Cc1ccc(S(=O)(=O)N2CCN(C(=O)/C=C/c3ccco3)CC2)cc1	–	71	–	–	–	71	–	Scp1 DSF=–
Cc1nnc(SCC2=C(C(=O)O)N3C(=O)C(NC(=O)COc4ccc(F)cc4)C3SC2)s1 (stereo unspecified)	–	–	–	–	–	·	·
O=C1c2cccc3cccc(c23)C(=O)N1c1nccs1	–	–	–	–	–	·	·
COc1ccc(CN2CC(C(=O)NCCCOC(C)C)CC2=O)cc1 (stereo unspecified)	–	–	–	–	–	–	–
CCOc1ccc(OCCCC(=O)N2CCN(S(=O)(=O)c3ccc(Cl)cc3)CC2)cc1	–	56	–	–	–	79	–	Scp1 DSF=–
CCc1ccc(NC(=O)c2cnc3scc(C)n3c2=O)cc1	–	–	–	–	–	·	·
Cc1ccc(S(=O)(=O)C[C@@H]2OC[C@H](CO)N2S(=O)(=O)c2ccc(C)cc2)cc1	·	·	·	·	–	·	·
Oc1cccc(CN2CCOCC2)c1O	–	–	–	–	–	·	·
CCN=C1S/C(=C\c2ccc(-c3cccc(C(=O)O)c3)o2)C(=O)N1CC	–	–	–	–	–	·	·
C[C@H](CO)N1C[C@H](C)[C@@H](CN(C)S(=O)(=O)c2ccc(F)cc2)Oc2ccc(NC(=O)c3ccncc3)cc2C1=O	–	59	–	–	–	–	–
CC[n+]1ccc(C[n+]2ccccc2)c2ccccc21	–	97	–	–	–	86	–	Scp1 DSF=–
Cc1ccc(N=C2NC(=O)/C(=C\c3cccs3)S2)cc1C	–	–	–	–	–	·	·
COc1ccc2cc(C#N)c(SCC(=O)NNC(=O)Cc3ccccc3)nc2c1	–	–	–	–	–	·	·
CCCN(C(=O)c1cc2c(s1)CCC2)c1c(N)n(Cc2ccccc2)c(=O)[nH]c1=O	–	53	–	53	–	46	–	Scp1 DSF=–
CCOC(=O)c1ccc2c(c1)n(CC)c(/C=C/Nc1ccccc1)[n+]2CC	–	62	–	–	–	–	–
COC(=O)CSc1nc(SCc2ccccc2Cl)nc2c1CCCC2	–	53	–	–	–	–	–
COc1cc(NC(=O)C(C)Oc2ccccc2)c(OC)cc1NC(=O)c1ccccc1 (stereo unspecified)	–	–	–	–	–	·	·
CCn1c(C)[n+](Cc2ccccc2)c2ccc(C(=O)OC)cc21	–	102	–	–	–	53	–	Scp1 DSF=–
O=C(Nc1ccc(C(=O)N2CCN(c3ccccn3)CC2)cc1)c1ccc(Br)o1	–	–	–	–	–	·	·
COc1ccc2c(c1)c(=O)oc1c(C)c(OC(C)C(=O)N[C@@H](Cc3c[nH]c4ccc(O)cc34)C(=O)O)ccc12 (stereo partly specified)	–	58	–	–	–	43	–	Scp1 DSF=9.6
SMILES	STEP block	Scp1 inh	Rpn11 inh	DNMT1 block	LMPTP inh	Scp1 confirm	Scp-1 MG ctr	others
CCn1c(/C=C/Nc2ccccc2)[n+](CC)c2ccc(Cl)cc21	–	–	–	–	–	·	·
O=C(CCN1C(=O)C2CCCCC2C1=O)Nc1nc2ccc(F)cc2s1 (stereo unspecified)	–	–	–	–	–	–	–
CC(=O)Nc1ccc(S(=O)(=O)NCCC(=O)OCC(=O)N2CCN(C(=O)c3ccco3)CC2)cc1	–	77	–	–	–	66	–	Scp1 DSF=5.9
CCCCCCCCN1C(=O)[C@H](CC(=O)N2CCCCC2)C[C@@]2(C(=O)OC)CCCCC=C12	·	·	·	·	–	·	·
CC(C)c1ccc(-c2c(C#N)c(N)nc3c2CCCCC3)cc1	–	100	–	–	–	–	–
Brc1cccc(OCCCNC2CCCC2)c1	–	–	–	–	–	·	·
COc1ccccc1CNC(=O)CN(C)S(=O)(=O)c1ccc2c(c1)n(C)c(=O)c(=O)n2C	–	–	–	–	–	–	–
CC(=O)N1CCCc2cc(S(=O)(=O)CCC(=O)N3CCN(c4cccc(C)c4)C(C)C3)ccc21 (stereo unspecified)	–	50	–	–	–	–	–
Nc1cc(Cl)ccc1C(=O)OCC(=O)NCc1cccs1	–	–	–	–	–	·	·
Cc1noc(C)c1NC(=O)Nc1ccc2c(c1)C(=O)N([C@H](C)CO)C[C@H](C)[C@@H](CN(C)C(=O)Nc1c(C)noc1C)O2	–	–	–	–	–	·	·
O=C(NCc1ccco1)C1CCCN(S(=O)(=O)c2ccc(-n3cnnn3)cc2)C1 (stereo unspecified)	–	76	–	–	–	69	–	Scp1 DSF=–
COC(=O)c1c(NC(=O)COc2ccc(Cl)cc2)sc2c1CC(C)(C)NC2(C)C	–	–	–	–	–	·	·
C#CCOCCOCCOCCNc1nc(N2CCN(C(=O)CCCCCCCCCCNC(=O)[C@H]([C@@H](C)CC)n3cc(CCCCN=C(N)N)nn3)CC2)nc(N2CCN(C(=O)CCCCCCCCCCNC(=O)[C@H](CCCCN)n3cc(C)nn3)CC2)n1	·	–	·	·	·	·	·
Cc1ccccc1C(=O)NC1CCSC1=O (stereo unspecified)	–	64	–	–	–	–	–
